In ChEMBL document CHEMBL1156517, “Targeting thyroid hormone receptor-beta agonists to the liver reduces cholesterol and triglycerides and improves the therapeutic index” (Proc Natl Acad Sci U S A, 2007):
pKi: −log10 of the molar value. Calls of active or inactive are those of the source. The calls are words filed in the database; no cut-off is given here.

Tests used:
Rattus norvegicus [1] = experiment: Toxicity in Sprague-Dawley rat assessed as suppression of thyroid hormone axis measured by decrease in total 3,5,3',5'-tetraiodo-L-thyronine level at 30 mg/kg, po after 7 weeks; assay type: organism-based; design: dose 30 mg/kg, route oral; settings: in vivo, 1176 h
Rattus norvegicus [2] = experiment: Toxicity in Sprague-Dawley rat assessed as suppression of thyroid hormone axis measured by decrease in free 3,5,3',5'-tetraiodo-L-thyronine level at 30 mg/kg, po after 7 weeks; assay type: organism-based; design: dose 30 mg/kg, route oral; settings: in vivo, 1176 h
Outline: (§1)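 Male SD rats (n = 5–6 per group; baseline group n = 8) given vehicle (0.5% CMC/1% Lutrol F68) or drug orally once daily. One group per cohort weighed and killed by decapitation without anesthesia after 1, 2, 4 and 7 weeks. Trunk-blood serum assayed for total/free T3 and T4; TSH by [125I] radioimmunoassay with magnetic separation. Pituitary TSHβ mRNA also measured.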

Rattus norvegicus [3] = experiment: Toxicity in Sprague-Dawley rat assessed as suppression of thyroid hormone axis measured by decrease in serum TSH level at 30 mg/kg, po after 7 weeks; assay type: organism-based; design: dose 30 mg/kg, route oral; settings: in vivo, 1176 h
Rattus norvegicus [4] = experiment: Toxicity in Sprague-Dawley rat assessed as suppression of thyroid hormone axis measured by decrease in TSH-beta mRNA level at 30 mg/kg, po after 7 weeks; assay type: organism-based; design: dose 30 mg/kg, route oral; settings: in vivo, 1176 h; outline: as §1
Mus musculus [5] = experiment: Effect on hepatic LDLR mRNA level in diet-induced obese C57BL/6 mouse at 10 mg/kg, po after 8 hrs by RT-PCR; assay type: functional
Outline: (§2)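 Single oral dose in male DIO mice: C57BL/6 mice, about 4 weeks old at start, fed a 60% fat (by kcal) diet for about 170 days. Hepatic LDLR mRNA read out at early time points (3 and 8 h) after dosing.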

Rattus norvegicus [6] = experiment: Effect on body weight in Sprague-Dawley rat at 1 mg/kg/day, po after 8 days; assay type: functional
Rattus norvegicus [7] = experiment: Effect on food intake in Sprague-Dawley rat at 1 mg/kg/day, po after 8 days; assay type: functional
[8] = molecular target: Thyroid hormone receptor alpha (Homo sapiens, UniProt P10827); experiment: Displacement of [125I]T3 from recombinant thyroid hormone receptor alpha expressed in sf9 cells by scintillation proximity assay
Thyroid hormone receptor alpha, sequence (P10827 whole entry): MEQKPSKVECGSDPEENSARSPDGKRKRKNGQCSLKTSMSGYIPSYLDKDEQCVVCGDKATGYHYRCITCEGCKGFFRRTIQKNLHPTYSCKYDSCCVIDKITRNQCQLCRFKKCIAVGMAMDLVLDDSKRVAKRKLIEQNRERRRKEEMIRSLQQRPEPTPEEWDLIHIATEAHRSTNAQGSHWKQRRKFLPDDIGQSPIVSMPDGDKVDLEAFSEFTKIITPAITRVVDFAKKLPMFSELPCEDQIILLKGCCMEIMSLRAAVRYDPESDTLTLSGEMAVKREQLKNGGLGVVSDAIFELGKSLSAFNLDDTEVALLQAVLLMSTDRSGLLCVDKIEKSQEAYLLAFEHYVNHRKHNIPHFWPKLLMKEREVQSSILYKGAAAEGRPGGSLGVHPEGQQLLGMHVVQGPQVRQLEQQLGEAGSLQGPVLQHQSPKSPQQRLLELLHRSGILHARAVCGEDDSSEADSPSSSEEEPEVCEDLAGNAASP

[9] = molecular target: Thyroid hormone receptor beta (Homo sapiens, UniProt P10828); experiment: Displacement of [125I]T3 from recombinant thyroid hormone receptor beta expressed in sf9 cells by scintillation proximity assay
Thyroid hormone receptor beta, sequence (P10828 whole entry): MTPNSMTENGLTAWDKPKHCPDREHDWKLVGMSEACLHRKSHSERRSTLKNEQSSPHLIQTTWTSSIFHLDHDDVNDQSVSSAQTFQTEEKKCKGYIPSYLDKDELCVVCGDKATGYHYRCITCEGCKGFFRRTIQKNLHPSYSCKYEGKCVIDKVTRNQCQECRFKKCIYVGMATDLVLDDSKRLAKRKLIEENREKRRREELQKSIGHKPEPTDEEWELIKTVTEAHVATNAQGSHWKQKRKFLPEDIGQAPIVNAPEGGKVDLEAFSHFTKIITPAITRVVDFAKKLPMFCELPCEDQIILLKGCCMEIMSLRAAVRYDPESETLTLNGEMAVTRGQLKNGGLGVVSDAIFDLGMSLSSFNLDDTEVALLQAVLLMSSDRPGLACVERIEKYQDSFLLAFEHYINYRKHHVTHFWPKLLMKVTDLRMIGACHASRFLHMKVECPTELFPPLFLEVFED

[10] = (§3) Activity of CYP3A in Sprague-Dawley rat liver microsome; assay type: ADME; settings: microsomes
CYP3A = experiment: as §3; assay type: ADME; settings: Sprague-Dawley, liver microsomes
[11] = Inhibition of CYP3A in Sprague-Dawley rat liver microsome at 10 uM; assay type: ADME; settings: microsomes
Hepatocyte = experiment: Cmax per10'6 cells in Sprague-Dawley rat hepatocytes at 10 uM; assay type: ADME, Liver; design: dose 10 uM
Outline: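 Freshly isolated rat hepatocytes were incubated with compound. Intracellular levels of the active phosphonate were followed over time and expressed per 10⁶ cells, giving Cmax and tmax.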

[12] = Clearance in Sprague-Dawley rat at 3 mg/kg, iv; assay type: ADME, organism-based; design: dose 3 mg/kg, route intravenous; settings: in vivo
Outline: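 Male SD rats received a single i.v. dose. Clearance and other PK parameters came from plasma concentration–time profiles of both the prodrug and the active phosphonate, values reported as mean ± SEM.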

[13] = Volume of distribution in Sprague-Dawley rat at 3 mg/kg, iv; assay type: ADME, organism-based; design: dose 3 mg/kg, route intravenous; settings: in vivo
Mus musculus [14] = experiment: Decrease in plasma triglyceride level in po dosed diet-induced obese C57BL/6 mouse after 14 days; assay type: functional; design: scale not given: the % may be the effect or the level left
Outline: (§4)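 DIO mice were male C57BL/6 fed a 60%-fat (by kcal) diet from about 4 weeks of age for about 170 days. They were grouped (n = 8) to match cholesterol and body weight. Dosing was oral, once daily for 2 weeks, in 0.5% CMC/1% Lutrol F68. At kill, blood was taken by cardiac puncture for plasma TGs. The liver was removed and weighed, and hepatic TGs were measured.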

Mus musculus [15] = experiment: Decrease in cholesterol level in wild-type C57BL/6 mouse at 5 mg/kg/day once daily for 7 days; assay type: functional, organism-based
Mus musculus [16] = experiment: Decrease in liver triglyceride level in po dosed diet-induced obese C57BL/6 mouse after 14 days; assay type: functional; design: scale not given: the % may be the effect or the level left; outline: as §4
Mus musculus [17] = experiment: Decrease in cholesterol level in LDLR deficient C57BL/6 mouse at 0.5 mg/kg/day once daily for 7 days; assay type: functional, organism-based
Mus musculus [18] = experiment: Decrease in cholesterol level in LDLR deficient C57BL/6 mouse at 5 mg/kg/day once daily for 7 days; assay type: functional, organism-based
Mus musculus [19] = experiment: Decrease in liver weight in po dosed diet-induced obese C57BL/6 mouse after 14 days; assay type: functional; design: scale not given: the % may be the effect or the level left; outline: as §4
Mus musculus [20] = experiment: Decrease in cholesterol level in wild-type C57BL/6 mouse at 0.5 mg/kg/day once daily for 7 days; assay type: functional, organism-based
Mus musculus [21] = experiment: Effect on hepatic LDLR mRNA level in LDLR deficient C57BL/6 mouse at 5 mg/kg/day once daily for 7 days; assay type: functional
Mus musculus [22] = experiment: Decrease in body weight in diet-induced obese C57BL/6 mouse at 30 mg/kg/day, po; assay type: functional; design: scale not given: the % may be the effect or the level left
Mus musculus [23] = experiment: Effect on hepatic LDLR mRNA level in wild-type C57BL/6 mouse at 5 mg/kg/day once daily for 7 days; assay type: functional
Rattus norvegicus [24] = experiment: Effect on fasting blood glucose level in Sprague-Dawley rat at 1 mg/kg/day, po after 8 days by oral glucose tolerance test; assay type: functional
Rattus norvegicus [25] = experiment: Effect on plasma insulin level in Sprague-Dawley rat at 1 mg/kg/day, po after 8 days; assay type: functional
Rattus norvegicus [26] = experiment: Effect on plasma fatty acid level in Sprague-Dawley rat at 1 mg/kg/day, po after 8 days; assay type: functional
Mus musculus [27] = experiment: Effect on hepatic LDLR mRNA level in diet-induced obese C57BL/6 mouse at 10 mg/kg, po after 3 hrs by RT-PCR; assay type: functional; outline: as §2
Rattus norvegicus [28] = experiment: Effect on body weight in Sprague-Dawley rat at 10 mg/kg/day, po after 8 days; assay type: functional
Rattus norvegicus [29] = experiment: Effect on food intake in Sprague-Dawley rat at 10 mg/kg/day, po after 8 days; assay type: functional
Rattus norvegicus [30] = experiment: Effect on fasting blood glucose level in Sprague-Dawley rat at 10 mg/kg/day, po after 8 days by oral glucose tolerance test; assay type: functional
Rattus norvegicus [31] = experiment: Effect on plasma insulin level in Sprague-Dawley rat at 10 mg/kg/day, po after 8 days; assay type: functional
Rattus norvegicus [32] = experiment: Effect on plasma fatty acid level in Sprague-Dawley rat at 10 mg/kg/day, po after 8 days; assay type: functional
Rattus norvegicus [33] = experiment: Effect on body weight in Sprague-Dawley rat at 50 mg/kg/day, po after 8 days; assay type: functional
Rattus norvegicus [34] = experiment: Effect on food intake in Sprague-Dawley rat at 50 mg/kg/day, po after 8 days; assay type: functional
Rattus norvegicus [35] = experiment: Effect on fasting blood glucose level in Sprague-Dawley rat at 50 mg/kg/day, po after 8 days by oral glucose tolerance test; assay type: functional
Rattus norvegicus [36] = experiment: Effect on plasma insulin level in Sprague-Dawley rat at 50 mg/kg/day, po after 8 days; assay type: functional
Rattus norvegicus [37] = experiment: Effect on plasma fatty acid level in Sprague-Dawley rat at 50 mg/kg/day, po after 8 days; assay type: functional
Mus musculus [38] = experiment: Reduction in plasma cholesterol level in po dosed diet-induced obese C57BL/6 mouse after 2 weeks; assay type: functional; design: scale not given: the % may be the effect or the level left
Outline: (§5)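 Male C57BL/6 mice, about 4 weeks old, fed a high-fat diet (60% kcal fat) for about 170 days. Assigned to groups (n = 8) matched for cholesterol and body weight. Dosed orally once daily in 0.5% CMC/1% Lutrol F68 for 2 weeks. Baseline blood taken by tail nick. At end, cardiac-puncture blood used for cholesterol, TGs, glucose and thyroid hormones; liver weighed and hepatic TGs measured.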

Mus musculus [39] = experiment: Reduction in plasma cholesterol level in diet-induced obese C57BL/6 mouse at 3 mg/kg/day, po; assay type: functional; design: scale not given: the % may be the effect or the level left; outline: as §5
Rattus norvegicus [40] = experiment: Increase in hepatic LDLR mRNA level in thyroidectomized Sprague-Dawley rat at 5 mg/kg after 24 hrs by RT-PCR relative to control; assay type: functional
Outline: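 Male thyroidectomized SD rats given 5 mg/kg, with a parallel T₃ arm at 0.5 mg/kg. Hepatic LDLR mRNA quantified by quantitative real-time PCR.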

Mus musculus [41] = experiment: Decrease in plasma triglyceride level in diet-induced obese C57BL/6 mouse at 3 mg/kg/day, po after 14 days; assay type: functional; design: scale not given: the % may be the effect or the level left; outline: as §4
Mus musculus [42] = experiment: Decrease in liver triglyceride level in diet-induced obese C57BL/6 mouse at 3 mg/kg/day, po after 14 days; assay type: functional; design: scale not given: the % may be the effect or the level left; outline: as §4
Mus musculus [43] = experiment: Reduction in blood glucose level in po dosed diet-induced obese C57BL/6 mouse; assay type: functional, organism-based; outline: as §5
Rattus norvegicus [44] = species: Rattus norvegicus; experiment: Reduction in plasma cholesterol level in cholesterol fed Sprague-Dawley rat; assay type: functional
Rattus norvegicus [45] = experiment: Effect on malic enzyme mRNA expression in po dosed Sprague-Dawley rat liver; assay type: functional, organism-based; settings: TDE = time-dependent effect
Outline: (§6)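 Killed 3, 8 and 24 h post-dose under 2.5% isoflurane. Pituitary and thyroid snap-frozen; liver, heart, soleus, spleen and kidney freeze-clamped. mRNA by quantitative real-time PCR, expressed as fold-change vs vehicle.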

Rattus norvegicus [46] = experiment: Effect on SREBP-1c mRNA expression in po dosed Sprague-Dawley rat liver; assay type: functional, organism-based; settings: TDE = time-dependent effect
Rattus norvegicus [47] = experiment: Effect on LDLR mRNA expression in po dosed Sprague-Dawley rat liver; assay type: functional, organism-based; settings: TDE = time-dependent effect
Rattus norvegicus [48] = experiment: Effect on type 1 iodothyronine deiodinase mRNA expression in po dosed Sprague-Dawley rat liver; assay type: functional, organism-based; settings: TDE = time-dependent effect; outline: as §6

For Cc1cc(OCP2(=O)OCC[C@@H](c3cccc(Cl)c3)O2)cc(C)c1Cc1ccc(O)c(C(C)C)c1 (stereo not given in full) [MB07811], the Activity (Rattus norvegicus [1]) was “Active”, the Activity (Rattus norvegicus [2]) was “Active” and the Activity (Rattus norvegicus [3]) was “Active”. The Activity (Rattus norvegicus [4]) was “Active”, the “fold change (FC)” value (Mus musculus [5]) was 2.01 and the Activity (Rattus norvegicus [6]) was 42.8 g. For the same molecule, the Activity (Rattus norvegicus [7]) was 15.1%, the pKi [8] was 4.90 and the pKi [9] was 4.84. The Vmax [10] was 2.74 nmol/min/mg, the Km (CYP3A) was 18.8 µM and the Activity [11] was “Not Active”. The Cmax (Hepatocyte) was 1.03 nmol, the clearance [12] was 193 mL/min/kg and the Vd [13] was 14.8 L/kg. The Activity (Mus musculus [14]) was 40%, the Activity (Mus musculus [15]) was “Active” and the Activity (Mus musculus [16]) was 42%. For the same molecule, the Activity (Mus musculus [17]) was “inactive”, the Activity (Mus musculus [18]) was “inactive” and the Activity (Mus musculus [19]) was 42%. For the same molecule, the Activity (Mus musculus [20]) was “Active”, the Activity (Mus musculus [21]) was -10.8% and the Activity (Mus musculus [22]) was 3%. For the same molecule, the Activity (Mus musculus [23]) was -31.8%, the Activity (Rattus norvegicus [24]) was 9 mg/dL and the Activity (Rattus norvegicus [25]) was 0.424 ng/mL. For the same molecule, the Activity (Rattus norvegicus [26]) was 0.454 mM, the “fold change (FC)” value (Mus musculus [27]) was 1.23 and the Activity (Rattus norvegicus [28]) was 37.9 g. For the same molecule, the Activity (Rattus norvegicus [29]) was 14.6%, the Activity (Rattus norvegicus [30]) was 11.8 mg/dL and the Activity (Rattus norvegicus [31]) was 0.342 ng/mL. The Activity (Rattus norvegicus [32]) was 0.541 mM, the Activity (Rattus norvegicus [33]) was 49.3 g and the Activity (Rattus norvegicus [34]) was 15.6%. For the same molecule, the Activity (Rattus norvegicus [35]) was -0.5 mg/dL, the Activity (Rattus norvegicus [36]) was 0.402 ng/mL and the Activity (Rattus norvegicus [37]) was 0.524 mM. The Activity (Mus musculus [38]) was 61%, the Activity (Mus musculus [39]) was 51% and the “fold change (FC)” value (Rattus norvegicus [40]) was 21.063. The Activity (Mus musculus [41]) was 38%, the Activity (Mus musculus [42]) was 69% and the Activity (Mus musculus [43]) was “Active”. For the same molecule, the ED50 (Rattus norvegicus [44]) was 0.4 mg/kg, the Activity (Rattus norvegicus [45]) was “tde” and the Activity (Rattus norvegicus [46]) was “tde”. For the same molecule, the Activity (Rattus norvegicus [47]) was “tde” and the Activity (Rattus norvegicus [48]) was “tde”.
